# TPT1 inhibitor = Candida albicans TPT1 enzyme inhibitors, primary screen, biochemical, fluorescence polarization; 300,000 tested, 0.81% active; AID 1962, 2009; inhibition, % at 5 µM; recombinant caTPT1, FP RNA substrate dephosphorylation;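 active = inhibition above the mean of all tested compounds plus 3 SD, set per screening campaign, cut at about 24% in these data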;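 also: plate controls were DMSO alone for no effect and ferristatin control at 100 nM for full effect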
# HNF4A DNA FP = change in binding of human HNF4A to DNA, primary screen, biochemical, fluorescence polarization, FITC-DNA. 360,000 tested, 0.3% active. 1 h. AID 1224865, 2016. activity change, % at 10 µM; in the data active = activity change above about 30%, passing the limit was not always enough
# Rin1 Abl inh = inhibitors of Rin1-Abl protein binding, primary screen, biochemical, TR-FRET; 360,000 tested, 0.4% active; Tyrosine-protein kinase ABL1 (Homo sapiens) + Ras and Rab interactor 1 (Homo sapiens), …; AID 588664, 2011; inhibition, % at 7.35 µM; in the data active = inhibition above about 5%, passing the limit was not always enough
# Neddylation inh = inhibitors of cullin neddylation, primary screen, biochemical, TR-FRET, uHTS, NAE and Ubc12; 360,000 tested, 0.58% active; AID 651699, 2012; inhibition, % at 25 µM; in the data active = inhibition above about 36%
# CSN inh = inhibitors of CSN-mediated cullin deneddylation, primary screen, biochemical, fluorescence polarization, uHTS; 360,000 tested, 0.38% active; AID 651999, 2013; Purified CSN, SCF-Nedd8-OG deneddylation; COP9 signalosome complex subunit 5 (Homo sapiens), Q92905; inhibition, % at 12.5 µM;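 active = pattern-corrected inhibition above about 35%, with an unprinted fluorescence ratio check between 0.5 and 1.5, limit read from the data, passing the limit was not always enough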;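 also: 0% = enzyme with substrate and 100% = substrate without enzyme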
# Target sequence (Q92905 whole entry, looked up, one chain of several): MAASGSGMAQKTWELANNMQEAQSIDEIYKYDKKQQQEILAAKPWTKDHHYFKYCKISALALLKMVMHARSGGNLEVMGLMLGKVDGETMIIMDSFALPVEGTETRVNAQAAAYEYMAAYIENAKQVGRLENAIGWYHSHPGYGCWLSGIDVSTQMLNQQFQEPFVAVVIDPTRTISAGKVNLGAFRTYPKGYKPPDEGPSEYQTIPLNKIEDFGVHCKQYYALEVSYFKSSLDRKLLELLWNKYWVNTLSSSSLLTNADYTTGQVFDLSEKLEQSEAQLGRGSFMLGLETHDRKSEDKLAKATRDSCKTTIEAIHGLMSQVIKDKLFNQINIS
#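 Test system: purified human Csn5 enzyme expressed in HEK293T cells. Amount: 0.24 nM enzyme. Reagent: SCFSkp2-Nedd8OG substrate at 10 nM final. Schedule: 90 min incubation of compound, enzyme and substrate at room temperature. Detection: fluorescence polarization. Read-out: % inhibition of substrate cleavage by Csn5.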
# Rpn11 block = Rpn11 (PSMD14) deubiquitinase inhibitors, primary screen, biochemical, fluorescence polarization, uHTS; 26S proteasome non-ATPase regulatory subunit 14 (Homo sapiens), O00487; human 26S proteasome, Ub4-pepOG fluorescence polarization; 20S core pre-blocked with epoxomicin; 360,000 tested, 0.59% active; inhibition, % at 20 µM;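 active = inhibition at 20 µM, scaled to each plate's controls, above about 33%, limit read from the data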
# Target sequence (O00487 whole entry, looked up): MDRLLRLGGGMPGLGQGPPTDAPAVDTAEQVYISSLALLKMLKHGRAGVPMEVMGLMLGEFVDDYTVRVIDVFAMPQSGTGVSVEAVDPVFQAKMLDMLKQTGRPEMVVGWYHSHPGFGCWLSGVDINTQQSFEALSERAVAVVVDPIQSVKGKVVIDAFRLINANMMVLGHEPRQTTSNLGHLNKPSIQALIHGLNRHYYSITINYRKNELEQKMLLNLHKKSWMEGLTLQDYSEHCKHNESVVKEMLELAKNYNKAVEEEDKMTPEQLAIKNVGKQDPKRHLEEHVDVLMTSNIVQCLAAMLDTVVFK
# TPT1 inh confirm = Candida albicans TPT1 inhibitors, confirmation, biochemical, fluorescence polarization, triplicate | shares compounds with TPT1 inhibitor | recombinant caTPT1, RNase T1 coupled | inhibition, % at 5 µM | 2,400 tested, 74% active;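 active = inhibition above the primary screen limit, the mean inhibition of all tested compounds plus 3 SD, cut at about 25% in these data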
# RNase T1 inh = RNase T1 inhibitors, counter-screen for TPT1 inhibitor project, biochemical, fluorescence polarization | shares compounds with TPT1 inhibitor | inhibition, % at 5 µM | RNase T1 cleavage, 1536-well | 2,400 tested, 83% active | AID 2153, 2009;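 active = inhibition above the solvent-only control well mean plus 3 SD, limit set per screening run, cut at about 23% in these data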;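 also: plate controls were DMSO wells with enzyme for no effect and wells without RNase T1 for full effect; inhibitors block cleavage so intact labeled substrate keeps polarization high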
# * marks the source's active call; other numbers are inactive results; x = no result given. Only some compounds are listed: those with a hit (about 2.4% of all), similar ones and a draw of the others.
SMILES,TPT1 inhibitor,HNF4A DNA FP,Rin1 Abl inh,Neddylation inh,CSN inh,Rpn11 block,TPT1 inh confirm,RNase T1 inh
Cc1[nH]n(-c2ccccc2)c(=O)c1C(=O)c1ccc([N+](=O)[O-])cc1,3.5,-0.5,-1.9,-11.1,1.0,8.6,x,x
O=C(/C=C/c1ccccc1)Nc1ccc(N2CCCCC2)cc1,0.5,-5.1,-2.5,-4.3,0.8,-2.4,x,x
COC(=O)[C@H]1[C@H]2C[C@@H]3c4[nH]c5cc(OC)ccc5c4CCN3C[C@H]2C[C@@H](OC(=O)c2cc(OC)c(OC)c(OC)c2)[C@@H]1OC,41.4*,10.8,-3.6,14.4,1.7,19.2,45.1*,57.6*
COc1ccc(C)cc1N(CC(=O)N1CCCCCC1)S(C)(=O)=O,1.7,-0.1,1.8,6.0,3.3,4.1,x,x
CCSc1nnc(-c2ccncc2)o1,1.4,-0.3,-4.0,7.6,-1.5,0.9,x,x
Cc1ccccc1NC(=S)N(CCN1CCOCC1)Cc1ccccc1F,3.3,5.2,-1.2,7.0,3.2,-6.6,x,x
CCc1ccc(CN(Cc2cccnc2)C(=O)/C=C/c2ccc(OC)cc2)cc1,39.2*,60.3*,-0.5,3.5,25.9,x,88.6*,102.2*
Cc1ccccc1NC(=O)c1c(C)[nH]c(=S)c(C#N)c1-c1ccc(Cl)cc1,30.1*,0.7,-4.2,-160.7,-2.0,12.8,15.3,22.3*
CC(C)OC(=O)c1cc2ccccc2[nH]1,-1.2,0.3,-9.8,37.7,-2.5,-2.2,x,x
N#CC1(C#N)C2=C(CCCC2)NC(c2ccccc2)C1(C#N)C#N (configuration not stated),30.3*,x,x,x,x,x,25.2*,34.5*
CN(CC(=O)Nc1ccccc1C(F)(F)F)C(=O)C1CC1,x,5.4,4.8,-7.4,-0.5,-3.6,x,x
O=C(Cn1cc([N+](=O)[O-])ccc1=O)NC1CCCCC1,x,-5.1,0.9,-16.5,-6.2,-0.9,x,x
COc1cc(/C=C(\C#N)c2ccccn2)ccc1OCc1ccccc1,-1.9,-2.6,-2.8,32.8,-4.1,-5.1,x,x
O=C1N/C(=N\S(=O)(=O)c2ccccc2)S/C1=C\c1cc([N+](=O)[O-])ccc1O,76.1*,13.6,-1.1,-18.5,32.2,x,78.2*,82.9*
Cc1cc(N2C(=O)C(O)=C(C(=O)c3cc4ccccc4o3)C2c2cccs2)no1 (configuration not stated),40.8*,7.0,-1.9,21.4,10.2,15.0,29.9*,39.5*
CCc1ccccc1NC(=O)/C(C#N)=C/c1ccc(Sc2ccccc2)o1,5.0,3.5,1.6,4.0,-4.0,5.7,x,x
CCOC(=O)C1C(=O)NC(SCC(N)=O)=C(C#N)C1c1ccccc1OCC (configuration not stated),69.9*,98.7*,-3.2,-12.8,43.0*,x,68.2*,78.1*
Cc1cc(C(=O)COc2ccc3ccc(=O)oc3c2)c(C)n1C,-1.7,-2.9,3.4,32.1,0.2,-2.2,x,x
COc1cc(/C=C2/C(=N)N3C(c4ccccc4)=CSC3=NC2=O)ccc1OCC(=O)O,3.1,-6.7,-1.4,-9.5,3.6,15.8,x,x
Nc1ccn([C@@H]2O[C@H](C(=O)N3CCSC3)[C@@H](O)[C@H]2O)c(=O)n1,x,-4.5,2.1,-3.6,6.5,4.6,x,x
CC(=O)c1ccc(-c2ccc(/C=C(/Sc3n[nH]c(C)n3)C(=O)O)o2)cc1,77.7*,25.1,-5.7,-42.8,21.3,x,79.1*,91.2*
COc1ccc(/C=N/Nc2ccc([N+](=O)[O-])cc2)cc1O,82.1*,43.5*,-3.2,-63.9,33.1,x,97.7*,106.3*
CCN(C(=O)COC(=O)CCS(=O)(=O)c1ccc(C)cc1)C1CCS(=O)(=O)C1 (configuration not stated),-3.0,3.7,0.1,-2.3,-5.2,3.7,x,x
Cc1cc(=O)n2nc(N3CCCC3C(=O)Nc3cccc(Cl)c3C)sc2n1 (configuration not stated),30.4*,12.8,3.0,-2.8,4.2,27.8,92.0*,103.1*
Cn1nccc1C(=O)N/N=C/c1c(O)ccc2ccccc12,36.8*,26.3,-7.7,20.2,6.4,22.7,43.6*,49.4*
SMILES,TPT1 inhibitor,HNF4A DNA FP,Rin1 Abl inh,Neddylation inh,CSN inh,Rpn11 block,TPT1 inh confirm,RNase T1 inh
COc1ccc(/C=N\Nc2ccc([N+](=O)[O-])cc2)c(C(=O)O)c1OC,37.7*,1.4,-2.0,-23.6,1.9,-8.3,46.1*,60.5*
Nc1ccc2c(c1)Cc1cc([N+](=O)[O-])ccc1-2,53.3*,37.2*,-8.5,-32.4,17.6,35.0,55.9*,64.5*
NC(=O)N/N=C/c1ccc(N2CCOCC2)s1,81.0*,71.1*,0.6,-17.5,5.2,x,123.2*,129.8*
O=C(CSc1nnc(Cn2c(=O)sc3ccccc32)n1-c1ccccc1)N1CCCC1,0.3,2.1,-0.1,5.7,-3.3,-5.4,x,x
Oc1c(C=Nc2ccc(Cl)cn2)sc2ccccc12,30.9*,0.0,-2.5,9.0,8.9,5.1,38.6*,49.2*
CCSc1nnc(-c2sc3nnc(-c4ccccc4)c(-c4ccccc4)c3c2N)o1,42.4*,31.0,-2.2,16.6,17.4,-27.1,42.1*,51.3*
CC1CCN(CC(=O)Nc2sc3c(c2C#N)CCC3)CC1,39.1*,-0.7,0.5,1.9,-0.6,9.4,5.5,12.6
COc1cc(OC)c(OC)cc1/C=C1\Oc2cc(OCC(=O)N3Cc4ccccc4C[C@H]3C(=O)O)ccc2C1=O,73.4*,61.2*,-6.7,6.1,91.8,x,80.7*,84.5*
C#CCN1C(=O)S/C(=C/c2cc(C)n(CC)c2C)C1=O,-1.6,1.6,-4.0,-3.2,-4.5,2.5,x,x
CCc1cccc(OCCCn2ccnc2)c1,35.8*,0.1,1.3,6.4,0.1,4.9,2.9,8.9
CCCN1C(=O)/C(=C/c2ccc(N3CCOCC3)cc2)NC1=S,138.5*,90.5*,-0.3,-56.7,78.2,x,142.7*,139.0*
CSc1cccc(NC(=O)NCc2cccc(CNC(=O)Nc3cccc(SC)c3)c2)c1,50.6*,1.4,-4.4,-10.8,4.1,1.8,4.3,6.2
CN1CCC(N2CCN(C3CN(C4CCCCC4)S(=O)(=O)C3)CC2)CC1 (configuration not stated),x,1.3,2.0,1.8,-1.9,-3.0,x,x
